Results as given in ChEMBL document CHEMBL1145899, “Estrogenic potential of 2-alkyl-4-(thio)chromenone 6-O-sulfamates: potent inhibitors of human steroid sulfatase” (J Med Chem, 2003).

Assays:
[1] = biological target: T1, Estrogen receptor (Homo sapiens) (UniProt P03372)
T1 sequence (whole entry): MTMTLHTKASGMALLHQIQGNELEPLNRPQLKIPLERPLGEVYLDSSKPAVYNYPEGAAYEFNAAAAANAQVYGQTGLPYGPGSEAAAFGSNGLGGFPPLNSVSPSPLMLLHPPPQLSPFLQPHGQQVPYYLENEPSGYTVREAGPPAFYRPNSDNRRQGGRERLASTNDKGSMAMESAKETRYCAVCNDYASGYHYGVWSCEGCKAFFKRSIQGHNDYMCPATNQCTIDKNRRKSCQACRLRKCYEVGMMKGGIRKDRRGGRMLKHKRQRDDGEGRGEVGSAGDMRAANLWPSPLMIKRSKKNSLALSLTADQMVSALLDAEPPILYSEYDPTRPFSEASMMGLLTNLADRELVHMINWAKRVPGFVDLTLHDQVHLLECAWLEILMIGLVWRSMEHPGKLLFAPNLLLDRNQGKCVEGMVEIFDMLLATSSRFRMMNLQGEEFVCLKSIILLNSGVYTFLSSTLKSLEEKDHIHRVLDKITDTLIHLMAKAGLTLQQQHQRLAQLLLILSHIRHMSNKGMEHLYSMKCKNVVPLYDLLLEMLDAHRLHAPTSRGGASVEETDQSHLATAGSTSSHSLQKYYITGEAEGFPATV

[2] = biological target: Estrogen receptor beta (Homo sapiens) (UniProt Q92731)
[3] = biological target: T1, Estrogen receptor (Homo sapiens); test: Affinity of sulfamate compound for human estrogen receptor alpha
Procedure, shortened: (§1)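 Fluorescence polarization competition with purified human ER; ER-α final 13 nM or ER-β final 10 nM, fluorescein-estradiol tracer 1 nM final. Compounds from DMSO or ethanol stocks, 0.5% (v/v) final solvent; room temperature 2–2.5 h; triplicate wells. Four-parameter logistic fit; ED50 = concentration giving polarization midway between +tracer/+ER and +tracer/−ER controls. Tested up to solubility limit.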

[4] = biological target: Estrogen receptor beta (Homo sapiens) (UniProt Q92731); test: Affinity of sulfamate compound for human estrogen receptor beta
Procedure, shortened: as §1

MCF7 [5] = test: Stimulation of MCF-7 cell proliferation at 10 nM; type: functional, Homo sapiens
Procedure, shortened: (§2)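 MCF-7 cells hormone-depleted 10 days, then seeded at 20 000 cells/cm² in phenol red-free RPMI with 2.5% charcoal-stripped FCS and held 5 days. Compound (ethanol/DMSO, ≤0.1% solvent) added day 5, refreshed day 8; sulforhodamine counts days 5 and 10; triplicate wells. % stimulation = (growth vs solvent controls ×100) − 100.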

MCF7 [6] = test: Stimulation of MCF-7 cell proliferation at 1000 nM; type: functional, Homo sapiens
Procedure, shortened: as §2

MCF7 [7] = test: Stimulation of MCF-7 cell proliferation at 100 nM; type: functional, Homo sapiens
Procedure, shortened: as §2

Steryl-sulfatase = biological target: T2, Steryl-sulfatase (Homo sapiens, UniProt P08842); test: Inhibition of steroid sulfatase
T2 sequence (P08842 whole entry): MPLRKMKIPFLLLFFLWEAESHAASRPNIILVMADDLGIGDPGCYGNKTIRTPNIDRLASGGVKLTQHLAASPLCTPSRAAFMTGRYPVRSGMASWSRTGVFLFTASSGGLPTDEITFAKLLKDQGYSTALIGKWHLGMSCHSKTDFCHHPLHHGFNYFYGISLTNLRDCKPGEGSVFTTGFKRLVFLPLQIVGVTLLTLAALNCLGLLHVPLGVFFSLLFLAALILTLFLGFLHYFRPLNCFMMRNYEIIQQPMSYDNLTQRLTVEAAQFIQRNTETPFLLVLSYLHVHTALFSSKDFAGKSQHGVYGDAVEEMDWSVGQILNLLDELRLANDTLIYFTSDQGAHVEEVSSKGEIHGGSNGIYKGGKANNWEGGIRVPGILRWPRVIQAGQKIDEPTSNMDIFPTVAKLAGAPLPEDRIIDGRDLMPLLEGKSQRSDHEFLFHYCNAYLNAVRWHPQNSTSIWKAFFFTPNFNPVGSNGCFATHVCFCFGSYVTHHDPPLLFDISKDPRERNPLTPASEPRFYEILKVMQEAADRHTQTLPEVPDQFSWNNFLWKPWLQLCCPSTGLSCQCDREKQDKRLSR
Procedure, shortened: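 Purified recombinant human STS; fluorimetric assay with 4-methylumbelliferone sulfate as substrate. IC50 by nonlinear regression; mean of triplicate determinations.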

Chain of Estrogen receptor beta (Homo sapiens) (Q92731 whole entry): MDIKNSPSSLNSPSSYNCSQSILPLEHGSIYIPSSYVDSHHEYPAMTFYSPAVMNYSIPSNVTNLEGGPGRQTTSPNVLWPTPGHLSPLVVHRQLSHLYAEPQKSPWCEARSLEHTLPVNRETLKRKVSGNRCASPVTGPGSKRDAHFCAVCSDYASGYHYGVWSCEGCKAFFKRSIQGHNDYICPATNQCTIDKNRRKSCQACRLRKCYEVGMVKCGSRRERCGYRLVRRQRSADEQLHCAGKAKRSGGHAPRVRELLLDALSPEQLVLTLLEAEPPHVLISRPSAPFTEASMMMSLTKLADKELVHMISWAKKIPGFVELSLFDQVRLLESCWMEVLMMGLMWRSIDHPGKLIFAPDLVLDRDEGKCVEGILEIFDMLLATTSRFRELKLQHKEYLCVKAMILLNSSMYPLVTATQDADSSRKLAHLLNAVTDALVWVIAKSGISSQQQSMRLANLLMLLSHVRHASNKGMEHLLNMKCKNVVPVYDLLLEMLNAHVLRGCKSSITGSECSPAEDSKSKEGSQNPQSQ

Structure (SMILES)	ED50 [1]	ED50 [2]	ED50 [3]	ED50 [4]	Stimulation (MCF7 [5])	Stimulation (MCF7 [6])	Stimulation (MCF7 [7])	IC50 (Steryl-sulfatase)
O=c1cc(C23CC4CC(CC(C4)C2)C3)oc2ccc(O)cc12	1.5 µM	1.4 µM						
CCCCCC12CCC(CC1)C(c1cc(=O)c3cc(O)ccc3o1)C2 (stereo unspecified)	> 100 µM	> 100 µM						
NS(=O)(=O)Oc1ccc2oc(CCc3ccccc3)cc(=O)c2c1			> 100 µM	> 100 µM	16%	45%	33%	
C[C@]12CC[C@@H]3c4ccc(OS(N)(=O)=O)cc4CCC3[C@@H]1CCC2=O (single isomer, unassigned) [EMATE]			2.6 µM	3.7 µM	97%	123%	112%	
C[C@]12CC[C@@H]3c4ccc(O)cc4CC[C@H]3[C@@H]1CC[C@@H]2O [ESTRADIOL]		0.011 µM			400%			
CC(C)(C)c1cc(=O)c2cc(O)ccc2o1	64 µM	69 µM						
CCCCCCCCCc1cc(=O)c2cc(O)ccc2o1	> 100 µM	> 100 µM						
CCCCCCCCC(C)(C)c1cc(=O)c2cc(OS(N)(=O)=O)ccc2o1	> 30 µM	> 100 µM			0%	0%	0%	
CC1(C)C(c2cc(=O)c3cc(OS(N)(=O)=O)ccc3o2)C1(C)C	30 µM	47 µM			52%	120%	85%	
O=c1cc(C23CC4CC(CC(C4)C2)C3)sc2ccc(O)cc12	0.21 µM	0.48 µM						
NS(=O)(=O)Oc1ccc2oc(C34CC5CC(CC(C5)C3)C4)cc(=O)c2c1	> 30 µM	> 30 µM			71%	116%	88%	0.0056 µM
NS(=O)(=O)Oc1ccc2sc(C34CC5CC(CC(C5)C3)C4)cc(=O)c2c1	4.8 µM	18 µM			78%	120%	99%	
CC1(C)C(c2cc(=O)c3cc(O)ccc3o2)C1(C)C	0.9 µM	2.6 µM						
O=c1cc(C2CCCCCCCCCCC2)oc2ccc(O)cc12	0.8 µM	1.5 µM						
NS(=O)(=O)Oc1ccc2oc(C3CCCCCCCCCCC3)cc(=O)c2c1	> 10 µM	> 30 µM			48%	118%	72%	
CCCCCCCCC(C)(C)c1cc(=O)c2cc(O)ccc2o1	> 100 µM	> 100 µM						
CC(C)(C)c1cc(=O)c2cc(OS(N)(=O)=O)ccc2o1	> 100 µM	> 100 µM			12%	100%	45%	
O=C1CC(C23CC4CC(CC(C4)C2)C3)Oc2ccc(O)cc21 (stereo unspecified)	0.1 µM	0.035 µM						
CCCCCCCCCc1cc(=O)c2cc(OS(N)(=O)=O)ccc2o1	> 50 µM	> 100 µM			0%	0%	0%	
NS(=O)(=O)Oc1ccc2c(c1)C(=O)CC(C13CC4CC(CC(C4)C1)C3)O2 (stereo unspecified)	13 µM	14 µM			79%	130%	90%	
